Test results from ChEMBL document CHEMBL1153726, “Synthesis and anticancer activity of sclerophytin-inspired hydroisobenzofurans” (Bioorg Med Chem Lett, 2009).

Legend:
Format in all cases: functional
K562 = assay: Growth inhibition of human K562 cells at 100 nM after 96 hrs by MTT assay; set-up: scale not given: the % may be the effect or the level left
NCI-H522 = assay: Growth inhibition of human NCI-H522 cells at 1 nM after 96 hrs by MTT assay; set-up: scale not given: the % may be the effect or the level left
SN12C = assay: Growth inhibition of human SN12C cells at 100 nM after 96 hrs by MTT assay; set-up: scale not given: the % may be the effect or the level left
HL-60(TB) [1] = assay: Growth inhibition of human HL-60(TB) cells at 1 nM after 96 hrs by MTT assay; set-up: scale not given: the % may be the effect or the level left
786-0 = assay: Growth inhibition of human 786-0 cells at 1 uM after 96 hrs by MTT assay; set-up: scale not given: the % may be the effect or the level left
EKVX = assay: Growth inhibition of human EKVX cells at 10 nM after 96 hrs by MTT assay; set-up: scale not given: the % may be the effect or the level left
MDA-MB-435 [2] = assay: Growth inhibition of human MDA-MB-435 cells after 96 hrs by MTT assay; details: MDA-MB-435, 96 h
How it was run: (§1)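 Run in the NCI 60 human tumour cell line panel as a five-dose assay. GI50 and LC50 were reported for each cell line.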

KM12 = assay: Growth inhibition of human KM12 cells after 96 hrs by MTT assay; details: KM12, 96 h; how it was run: as §1
PC-3 [3] = assay: Growth inhibition of human PC3 cells at 10 uM after 96 hrs by MTT assay; set-up: scale not given: the % may be the effect or the level left
UACC-257 [4] = assay: Growth inhibition of human UACC257 cells at 10 uM after 96 hrs by MTT assay; set-up: scale not given: the % may be the effect or the level left
IGROV-1 = assay: Growth inhibition of human IGROV1 cells after 96 hrs by MTT assay; details: IGROV-1, 96 h; how it was run: as §1
SW-620 = assay: Growth inhibition of human SW620 cells at 10 nM after 96 hrs by MTT assay; set-up: scale not given: the % may be the effect or the level left
SNB-19 = assay: Growth inhibition of human SNB19 cells at 10 nM after 96 hrs by MTT assay; set-up: scale not given: the % may be the effect or the level left
MOLT-4 = assay: Growth inhibition of human MOLT4 cells at 1 nM after 96 hrs by MTT assay; set-up: scale not given: the % may be the effect or the level left
UACC-257 [5] = assay: Growth inhibition of human UACC257 cells after 96 hrs by MTT assay; details: UACC-257, 96 h
How it was run: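 Tested in the NCI 60-cell-line panel in five-dose format; GI50 and LC50 values reported for each cell line.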

T47D = assay: Growth inhibition of human T47D cells at 100 nM after 96 hrs by MTT assay; set-up: scale not given: the % may be the effect or the level left
[6] = Growth inhibition of human RPMI8266 cells at 100 nM after 96 hrs by MTT assay; set-up: scale not given: the % may be the effect or the level left
OVCAR-4 = assay: Growth inhibition of human OVCAR4 cells at 1 uM after 96 hrs by MTT assay; set-up: scale not given: the % may be the effect or the level left
MDA-MB-231 = assay: Growth inhibition of human MDA-MB-231 cells at 1 nM after 96 hrs by MTT assay; set-up: scale not given: the % may be the effect or the level left
HCC 2998 = assay: Growth inhibition of human HCC2998 cells after 96 hrs by MTT assay; details: HCC 2998, 96 h; how it was run: as §1
SR = assay: Growth inhibition of human SR cells at 1 uM after 96 hrs by MTT assay; set-up: scale not given: the % may be the effect or the level left
SF-295 = assay: Growth inhibition of human SF295 cells at 10 nM after 96 hrs by MTT assay; set-up: scale not given: the % may be the effect or the level left
PC-3 [7] = assay: Growth inhibition of human PC3 cells at 1 nM after 96 hrs by MTT assay; set-up: scale not given: the % may be the effect or the level left
A498 [8] = assay: Growth inhibition of human A498 cells at 10 uM after 96 hrs by MTT assay; set-up: scale not given: the % may be the effect or the level left
NCI-H226 = assay: Growth inhibition of human NCI-H226 cells at 100 nM after 96 hrs by MTT assay; set-up: scale not given: the % may be the effect or the level left
MDA-MB-435 [9] = assay: Growth inhibition of human MDA-MB-435 cells at 1 nM after 96 hrs by MTT assay; set-up: scale not given: the % may be the effect or the level left
SK-MEL-28 = assay: Growth inhibition of human SK-MEL-28 cells at 10 nM after 96 hrs by MTT assay; set-up: scale not given: the % may be the effect or the level left
A498 [10] = assay: Growth inhibition of human A498 cells at 1 nM after 96 hrs by MTT assay; set-up: scale not given: the % may be the effect or the level left
MDA-MB-468 = assay: Growth inhibition of human MDA-MB-468 cells at 10 nM after 96 hrs by MTT assay; set-up: scale not given: the % may be the effect or the level left
HOP-92 = assay: Growth inhibition of human HOP92 cells after 96 hrs by MTT assay; details: HOP-92, 96 h; how it was run: as §1
SK-MEL-5 = assay: Growth inhibition of human SK-MEL-5 cells at 1 nM after 96 hrs by MTT assay; set-up: scale not given: the % may be the effect or the level left
A498 [11] = assay: Growth inhibition of human A498 cells at 100 nM after 96 hrs by MTT assay; set-up: scale not given: the % may be the effect or the level left
HOP-62 = assay: Growth inhibition of human HOP62 cells after 96 hrs by MTT assay; details: HOP-62, 96 h; how it was run: as §1
[12] = Growth inhibition of human RPMI8266 cells at 1 nM after 96 hrs by MTT assay; set-up: scale not given: the % may be the effect or the level left
RXF 393 = assay: Growth inhibition of human RXF393 cells at 1 uM after 96 hrs by MTT assay; set-up: scale not given: the % may be the effect or the level left
LOX IMVI = assay: Growth inhibition of human LOXIMVI cells at 10 nM after 96 hrs by MTT assay; set-up: scale not given: the % may be the effect or the level left
SK-OV-3 = assay: Growth inhibition of human SKOV3 cells at 100 nM after 96 hrs by MTT assay; set-up: scale not given: the % may be the effect or the level left
HL-60(TB) [13] = assay: Growth inhibition of human HL-60(TB) cells after 96 hrs by MTT assay; details: HL-60, 96 h
[14] = read-out: Log10GI50 (converted)
[15] = read-out: Log10LC50 (converted)
[16] = read-out: LC50 (the source's name)

## C=C(C)[C@H]1CC=C(C)C2=CO[C@@H](c3ccccc3F)[C@@H]21
K562
  Activity: 68%
NCI-H522
  Activity: 82%
SN12C
  Activity: 79%
HL-60(TB) [1]
  Activity: 104%
786-0
  Activity: 48%
EKVX
  Activity: 93%
MDA-MB-435 [2]; read-out: GI50
  GI50: 2.65 µM
MDA-MB-435 [2]; read-out: LC50
  LC50: 66.3 µM
MDA-MB-435 [2]; [14]
  GI50: 2.63 µM
MDA-MB-435 [2]; [15]
  LC50: 66.1 µM
MDA-MB-435 [2]; read-out: Log10TGI (converted)
  TGI: 11.5 µM
MDA-MB-435 [2]; read-out: TGI
  TGI: 11.4 µM
KM12; read-out: GI50
  GI50: 4.02 µM
KM12; read-out: LC50
  LC50: 40.4 µM
KM12; [14]
  GI50: 3.98 µM
KM12; [15]
  LC50: 40.7 µM
KM12; read-out: Log10TGI (converted)
  TGI: 15.8 µM
KM12; read-out: TGI
  TGI: 15.7 µM
PC-3 [3]
  Activity: 22.47%
UACC-257 [4]
  Activity: 76.82%
IGROV-1; read-out: GI50
  GI50: 11.3 µM
IGROV-1; [16]
  CC50: > 100 µM
IGROV-1; [14]
  GI50: 11.2 µM
IGROV-1; [15]
  CC50: > 100 µM
IGROV-1; read-out: Log10TGI (converted)
  TGI: 34.7 µM
IGROV-1; read-out: TGI
  TGI: 34.6 µM
SW-620
  Activity: 97%
SNB-19
  Activity: 89%
MOLT-4
  Activity: 106%
UACC-257 [5]; read-out: GI50
  GI50: 6.71 µM
UACC-257 [5]; [16]
  CC50: 50.9 µM
UACC-257 [5]; [14]
  GI50: 6.76 µM
UACC-257 [5]; [15]
  CC50: 51.3 µM
UACC-257 [5]; read-out: Log10TGI (converted)
  TGI: 21.4 µM
UACC-257 [5]; read-out: TGI
  TGI: 21.3 µM
T47D
  Activity: 76%
[6]
  Activity: 23%
OVCAR-4
  Activity: 33%
MDA-MB-231
  Activity: 101%
HCC 2998; read-out: GI50
  GI50: 6.4 µM
HCC 2998; [16]
  CC50: 45.3 µM
HCC 2998; [14]
  GI50: 6.46 µM
HCC 2998; [15]
  CC50: 45.7 µM
HCC 2998; read-out: Log10TGI (converted)
  TGI: 19.5 µM
HCC 2998; read-out: TGI
  TGI: 19.3 µM
SR
  Activity: -36%
SF-295
  Activity: 92%
PC-3 [7]
  Activity: 95%
A498 [8]
  Activity: 104.48%
NCI-H226
  Activity: 75%
MDA-MB-435 [9]
  Activity: 92%
SK-MEL-28
  Activity: 93%
A498 [10]
  Activity: 82%
MDA-MB-468
  Activity: 79%
HOP-92; read-out: GI50
  GI50: 0.552 µM
HOP-92; [16]
  CC50: 26.8 µM
HOP-92; [14]
  GI50: 0.55 µM
HOP-92; [15]
  CC50: 26.9 µM
HOP-92; read-out: Log10TGI (converted)
  TGI: 5.75 µM
HOP-92; read-out: TGI
  TGI: 5.76 µM
SK-MEL-5
  Activity: 91%
A498 [11]
  Activity: 88%
HOP-62; read-out: GI50
  GI50: 10.1 µM
HOP-62; [16]
  CC50: 46.8 µM
HOP-62; [14]
  GI50: 10.2 µM
HOP-62; [15]
  CC50: 46.8 µM
HOP-62; read-out: Log10TGI (converted)
  TGI: 21.9 µM
HOP-62; read-out: TGI
  TGI: 21.8 µM
[12]
  Activity: 78%
RXF 393
  Activity: 44%
LOX IMVI
  Activity: 91%
SK-OV-3
  Activity: 98%
HL-60(TB) [13]; read-out: GI50
  GI50: 2.08 µM
HL-60(TB) [13]; [16]
  CC50: 35.5 µM
HL-60(TB) [13]; [14]
  GI50: 2.09 µM
HL-60(TB) [13]; [15]
  CC50: 35.5 µM
HL-60(TB) [13]; read-out: Log10TGI (converted)
  TGI: 5.01 µM
HL-60(TB) [13]; read-out: TGI
  TGI: 4.97 µM
